Paper PMC2964879 (Biochemistry, 2010)
Values after ≈ are worked out from the molar mass of the structure shown.

What was measured:
A. baumannii = assay: Antibacterial activity; format: cell-based
EntE = settings: cited from earlier work
holo-BasF = assay: ESI-TOF mass spectrometry of aryl acid loading onto holo-BasF by BasE; format: biochemical, A. baumannii AB900; settings: 50 μM holo-BasF, 200 nM BasE, 250 μM aryl acid, 16 hours
How it was run: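 His-tagged BasF from A. baumannii AB900, expressed in E. coli, made holo in vitro with Sfp and CoA, then anion-exchange purified. Apo- and holo-BasF in the same buffer were reference samples. Samples were diluted in 50:50 water:acetonitrile with 0.1% formic acid and injected directly for ESI-TOF MS.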

BasE [1] = molecular target: T1, BasE (Acinetobacter baumannii, UniProt A0A0D5YGP3); settings: for kcat, fold decrease relative to DHB / specificity constant, fold lower than DHB: relative to DHB; for KM, fold change relative to DHB: relative to DHB (increase in KM)
MbtA = settings: cited from earlier work
BasE [2] = settings: read-out: dissociation constant Kia; nonvaried substrate in eq 2; cited from earlier work
BasE [3] = settings: ATP-PPi exchange, saturating ATP; cited from earlier work
BasE [4] = molecular target: T1, BasE; assay: Fluorescence polarization displacement assay, BasE-AB900; format: binding, A. baumannii AB900; settings: read-out: KD (FP) of the fluorescent probe
BasE [5] = molecular target: T1, BasE; assay: Fluorescence polarization displacement assay, BasE-ATCC; format: binding, A. baumannii ATCC17978; settings: read-out: KD (FP) of the fluorescent probe
BasE [6] = molecular target: T1, BasE; assay: Kinetic inhibition experiments with the continuous coupled assay; format: biochemical, A. baumannii ATCC17978
[7] = tested on: coupling enzymes inorganic pyrophosphatase and purine nucleoside phosphorylase; assay: Counter-test on the coupling enzymes of the continuous assay; format: biochemical; settings: 200 μM; data not shown

Question: Which results are given for `Nc1ncnc2c1ncn2[C@@H]1O[C@H](COS(=O)(=O)NC(=O)c2cccc(O)c2O)[C@@H](O)[C@H]1O` [Compound 5, 5′-O-[N-(2,3-dihydroxybenzoyl)sulfamoyl]adenosine]?
Answer: antibacterial activity against A. baumannii (A. baumannii; unpublished results, D. Wilson and C. Aldrich): do not possess any antibacterial activity; inhibition of EntE (inhibition and dissociation constants, in words) (EntE): slow tight-binding picomolar inhibitors

Question: For `O=C(O)c1ccccc1O` [SAL, 2-hydroxybenzoic acid], which loading (holo-BasF) is on record?
Answer: Its loading is “partial”.

Question: What about the “kcat, fold decrease relative to DHB” value (BasE [1]) of the same compound?
Answer: The value was ~3 fold.

Question: And the “specificity constant, fold lower than DHB” value (BasE [1])?
Answer: The value was “approximately 6 fold”.

Question: And the “KM, fold change relative to DHB” value (BasE [1])?
Answer: The value was “approximately 2 fold”.

Question: For `Nc1nc(-c2ccccc2)nc2c1ncn2[C@@H]1O[C@H](COS(=O)(=O)NC(=O)c2ccccc2O)[C@@H](O)[C@H]1O` [5′-O-[N-(2-hydroxybenzoyl)sulfamoyl]-2-phenyladenosine], which binding constant (MbtA) is on record?
Answer: Its binding constant is “subnanomolar”.

Question: Which loading (holo-BasF) does the source give for `O=C(O)c1cccc(O)c1` [Compound 3-HBA, 3-hydroxy benzoic acid] here?
Answer: Its loading is “partial”.

Question: And the “specificity constant, fold lower than DHB” value (BasE [1])?
Answer: Its value is 60 fold.

Question: Which loading (holo-BasF) does the source give for `O=C(O)c1cccc(O)c1O` [DHB, 2,3-dihydroxybenzoic acid] here?
Answer: The loading was “full”.

Question: And the Kd (BasE [2])?
Answer: The Kd was 2630 nM.

Question: And the Km (BasE [3])?
Answer: Its Km is 1.5 µM.

Question: What about the kcat (BasE [3]) of the same compound?
Answer: The kcat was 3.5 s⁻¹.

Question: With `Nc1ncnc2c1ncn2[C@@H]1O[C@H](COS(=O)(=O)NC(=O)c2ccccc2O)[C@@H](O)[C@H]1OCCOCCOCCNC(=O)c1ccc2c(c1)C(=O)OC21c2ccc(O)cc2Oc2cc(O)ccc21` [Compound 9, 2′-O-{2-[2-(2-{[(fluorescein-5-yl)carbonyl]amino}ethoxy)ethoxy]ethoxy}-5′-O-[N-(2-hydroxybenzoyl)sulfamoyl]adenosine] as the compound, how does the Kd (BasE [4]) read?
Answer: Its Kd is 144 ± 9 nM.

Question: What about the Kd (BasE [5]) of the same compound?
Answer: The Kd was 84 ± 6 nM.

Question: With `CCCCCCCCCCCCc1cn(-c2nc(N)c3ncn([C@@H]4O[C@H](COS(=O)(=O)NC(=O)c5ccccc5O)[C@@H](O)[C@H]4O)c3n2)nn1` [Compound 7, 2-(4-n-dodecyl-1,2,3-triazol-1-yl)-5′-O-[N-(2-hydroxybenzoyl)sulfamoyl]adenosine] as the compound, how does the MIC (A. baumannii; Acinetobacter baumannii) read?
Answer: The MIC was ~15 µM (≈ 10.5 µg/mL).

Question: And the antibacterial activity (A. baumannii; iron replete conditions)?
Answer: Its antibacterial activity is “inactive”.

Question: For `O=C(O)c1cc(-c2ccccc2)nc2c1cnn2Cc1ccncc1` [Compound 8, 6-phenyl-1-(pyridin-4-ylmethyl)-1H-pyrazolo[3,4-b]pyridine-4-carboxylic acid], which “modality of inhibition with respect to DHB and ATP” value (BasE [6]) is on record?
Answer: Its value is “competitive inhibition with respect to both substrates”.

Question: What about the slow binding inhibition (BasE [6]; 10 min pre-incubation at 25 °C, data not shown) of the same compound?
Answer: Its slow binding inhibition is “did not exhibit slow binding inhibition”.

Question: And the “inhibition of the coupling enzymes” value [7]?
Answer: Its value is “did not inhibit”.

Question: Which results are given for `Nc1ncnc2c1ncn2[C@@H]1O[C@H](COP(=O)(O)OP(=O)(O)OP(=O)(O)O)[C@@H](O)[C@H]1O` [ATP]?
Answer: kcat (BasE [1]; substrate of BasE, coupled assay, 25 °C, pH 8.0): 2.8 ± 0.2 s⁻¹; Km (BasE [1]; substrate of BasE, coupled assay, 25 °C, pH 8.0, nonvaried substrates saturating): 300 ± 71 µM

Question: Which loading (holo-BasF) does the source give for `O=C(O)c1ccccc1` [BA, benzoic acid] here?
Answer: The loading was “partial”.

Question: What about the “kcat, fold decrease relative to DHB” value (BasE [1]) of the same compound?
Answer: Its value is ~10 fold.

Question: What about the “specificity constant, fold lower than DHB” value (BasE [1]) of the same compound?
Answer: The value was “three orders of magnitude”.

Question: What about the “KM, fold change relative to DHB” value (BasE [1]) of the same compound?
Answer: Its value is ~100 fold.
